Assay results taken from ChEMBL document CHEMBL2346664, “Synthesis, characterization and in vitro anticancer evaluation of novel 1,2,4-triazolin-3-one derivatives” (2013).

Columns and labels:
Format in all cases: functional
DU-145 = assay: Growth inhibition of human DU145 cells assessed as cell growth at 10 '-6 M after 48 hrs by sulforhodamine B assay; conditions: DU-145, 48 h, read-out: Activity
OVCAR-8 = assay: Growth inhibition of human OVCAR8 cells assessed as cell growth at 10 '-7 M after 48 hrs by sulforhodamine B assay; conditions: OVCAR-8, 48 h, read-out: Activity
BT-549 [1] = assay: Growth inhibition of human BT549 cells assessed as cell growth at 10 '-8 M after 48 hrs by sulforhodamine B assay; conditions: BT-549, 48 h, read-out: Activity
Summary of the method: (§1)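 Percent growth at each of the five concentrations of the 48 h continuous-exposure NCI SRB screen. Drug stocks were in DMSO at 400× the top final concentration and diluted in medium with gentamicin. Growth was calculated as [(Ti-Tz)/(C-Tz)]×100 when Ti ≥ Tz, or [(Ti-Tz)/Tz]×100 when Ti < Tz. Tz plates were fixed at drug addition; untreated wells served as control. Absorbance was read at 515 nm.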

SW-620 = assay: Growth inhibition of human SW620 cells assessed as cell growth at 10 '-4 M after 48 hrs by sulforhodamine B assay; conditions: SW-620, 48 h, read-out: Activity
COLO 205 = assay: Growth inhibition of human COLO205 cells after 48 hrs by sulforhodamine B assay; conditions: COLO 205, 48 h
Summary of the method: (§2)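 NCI 60-cell-line five-dose screen. Cells were plated at 5,000–40,000/well by doubling time and grown 24 h at 37 °C, 5% CO2. Time-zero plates were TCA-fixed. Drug from DMSO stock was tested at 0.01, 0.1, 1, 10 and 100 µM final for 48 h continuous exposure. Read-out was SRB at 515 nm. GI50 is the concentration giving 50% reduction in net protein increase versus untreated control.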

SR [2] = assay: Growth inhibition of human SR cells assessed as cell growth at 10 '-7 M after 48 hrs by sulforhodamine B assay; conditions: read-out: Activity
SR [3] = assay: Growth inhibition of human SR cells assessed as cell growth at 10 '-6 M after 48 hrs by sulforhodamine B assay; conditions: read-out: Activity
OVCAR-3 = assay: Growth inhibition of human OVCAR3 cells assessed as growth inhibition at 10 uM after 48 hrs by sulforhodamine B assay; conditions: OVCAR-3, 48 h, read-out: GI
HOP-92 = assay: Growth inhibition of human HOP92 cells after 48 hrs by sulforhodamine B assay; conditions: HOP-92, 48 h; summary of the method: as §2
NCI-H522 = assay: Growth inhibition of human NCI-H522 cells assessed as growth inhibition at 10 uM after 48 hrs by sulforhodamine B assay; conditions: NCI-H522, 48 h, read-out: GI
[4] = Growth inhibition of human […] cells assessed as growth inhibition at 10 uM after 48 hrs by sulforhodamine B assay; conditions: read-out: GI
Summary of the method: (§3)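 Percent growth inhibition from the single 10^-5 M NCI-60 screen, reported as 100 minus growth percent. Growth percent was measured after 48 h drug exposure at 37 °C, 5% CO2, using TCA fixation, SRB staining and absorbance at 515 nm, against untreated controls and time-zero plates.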

BT-549 [5] = assay: Growth inhibition of human BT549 cells assessed as growth inhibition at 10 uM after 48 hrs by sulforhodamine B assay; conditions: BT-549, 48 h, read-out: GI; summary of the method: as §3
SN12C = assay: Growth inhibition of human SN12C cells assessed as cell growth at 10 '-5 M after 48 hrs by sulforhodamine B assay; conditions: read-out: Activity
NCI-H23 = assay: Growth inhibition of human NCI-H23 cells assessed as cell growth at 10 '-8 M after 48 hrs by sulforhodamine B assay; conditions: NCI-H23, 48 h, read-out: Activity
OVCAR-5 = assay: Growth inhibition of human OVCAR5 cells assessed as growth inhibition at 10 uM after 48 hrs by sulforhodamine B assay; conditions: OVCAR-5, 48 h, read-out: GI
UACC-62 = assay: Growth inhibition of human UACC62 cells assessed as cell growth at 10 '-6 M after 48 hrs by sulforhodamine B assay; conditions: UACC-62, 48 h, read-out: Activity
UO-31 [6] = assay: Growth inhibition of human UO31 cells assessed as cell growth at 10 '-6 M after 48 hrs by sulforhodamine B assay; conditions: UO-31, 48 h, read-out: Activity
LOX IMVI = assay: Growth inhibition of human LOXIMVI cells assessed as cell growth at 10 '-7 M after 48 hrs by sulforhodamine B assay; conditions: read-out: Activity
ACHN = assay: Growth inhibition of human ACHN cells assessed as cell growth at 10 '-8 M after 48 hrs by sulforhodamine B assay; conditions: read-out: Activity; summary of the method: as §1
TK-10 = assay: Growth inhibition of human TK10 cells assessed as growth inhibition at 10 uM after 48 hrs by sulforhodamine B assay; conditions: TK-10, 48 h, read-out: GI
U-251 = assay: Growth inhibition of human U251 cells assessed as cell growth at 10 '-7 M after 48 hrs by sulforhodamine B assay; conditions: U-251, 48 h, read-out: Activity
BT-549 [7] = assay: Growth inhibition of human BT549 cells assessed as cell growth at 10 '-5 M after 48 hrs by sulforhodamine B assay; conditions: BT-549, 48 h, read-out: Activity; summary of the method: as §1
M14 = assay: Growth inhibition of human M14 cells after 48 hrs by sulforhodamine B assay; conditions: M14, 48 h; summary of the method: as §2
HCT-15 = assay: Growth inhibition of human HCT15 cells assessed as cell growth at 10 '-7 M after 48 hrs by sulforhodamine B assay; conditions: HCT-15, 48 h, read-out: Activity
SF-539 = assay: Growth inhibition of human SF539 cells assessed as cell growth at 10 '-5 M after 48 hrs by sulforhodamine B assay; conditions: SF-539, 48 h, read-out: Activity
UO-31 [8] = assay: Growth inhibition of human UO31 cells assessed as growth inhibition at 10 uM after 48 hrs by sulforhodamine B assay; conditions: UO-31, 48 h, read-out: GI
Malme-3M = assay: Growth inhibition of human MALME-3M cells after 48 hrs by sulforhodamine B assay; summary of the method: as §2
[9] = Growth inhibition of human Hs 578T cells assessed as cell growth at 10 '-7 M after 48 hrs by sulforhodamine B assay; conditions: read-out: Activity
SR [10] = assay: Growth inhibition of human SR cells assessed as cell growth at 10 '-8 M after 48 hrs by sulforhodamine B assay; conditions: read-out: Activity
SK-MEL-2 = assay: Growth inhibition of human SK-MEL-2 cells after 48 hrs by sulforhodamine B assay; conditions: SK-MEL-2, 48 h
SF-295 = assay: Growth inhibition of human SF295 cells assessed as cell growth at 10 '-8 M after 48 hrs by sulforhodamine B assay; conditions: SF-295, 48 h, read-out: Activity
[11] = read-out: LD50 (the source's name)

Structure (SMILES): Cc1cc(=O)oc2cc(OCCn3c(C)nn(-c4ccc(Cl)cc4)c3=O)ccc12
- growth at 1 µM (DU-145): 96%
- growth at 0.1 µM (OVCAR-8): 98%
- growth at 0.01 µM (BT-549 [1]): 105%
- growth at 100 µM (SW-620): 25%
- GI50 (COLO 205): 2390 nM
- TGI (COLO 205): 7340 nM
- CC50 (COLO 205; [11]): > 1000 nM
- growth at 0.1 µM (SR [2]): 99%
- growth at 1 µM (SR [3]): 29%
- inhibition of growth at 10 µM (OVCAR-3): 85.2%
- GI50 (HOP-92): 1610 nM
- TGI (HOP-92): > 1000 nM
- CC50 (HOP-92; [11]): > 1000 nM
- inhibition of growth at 10 µM (NCI-H522): 82.8%
- inhibition of growth at 10 µM [4]: 67.1%
- inhibition of growth at 10 µM (BT-549 [5]): 43.3%
- growth at 10 µM (SN12C): 39%
- growth at 0.01 µM (NCI-H23): 98%
- inhibition of growth at 10 µM (OVCAR-5): 61.2%
- growth at 1 µM (UACC-62): 61%
- growth at 1 µM (UO-31 [6]): 74%
- growth at 0.1 µM (LOX IMVI): 88%
- growth at 0.01 µM (ACHN): 111%
- inhibition of growth at 10 µM (TK-10): 40.4%
- growth at 0.1 µM (U-251): 97%
- growth at 10 µM (BT-549 [7]): 64%
- GI50 (M14): 2360 nM
- TGI (M14): > 1000 nM
- CC50 (M14; [11]): > 1000 nM
- growth at 0.1 µM (HCT-15): 95%
- growth at 10 µM (SF-539): 25%
- inhibition of growth at 10 µM (UO-31 [8]): 57.2%
- GI50 (Malme-3M): 3850 nM
- TGI (Malme-3M): > 1000 nM
- CC50 (Malme-3M; [11]): > 1000 nM
- growth at 0.1 µM [9]: 83%
- growth at 0.01 µM (SR [10]): 101%
- GI50 (SK-MEL-2): 1820 nM
- TGI (SK-MEL-2): > 1000 nM
- CC50 (SK-MEL-2; [11]): > 1000 nM
- growth at 0.01 µM (SF-295): 94%
